{"source": "PubChem BioAssay AID1235", "about": "(PCMD, 2008)", "note": "The whole screen tested about 62,000 compounds, of which about 50 (0.08%) were called active. This excerpt belongs to a sample that is enriched for actives. Unmarked numbers belong to inactive results.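 How the source made its calls: active means inhibition above 30% in each of the two pooled mixtures holding the compound, so the lower value exceeds 30%; inactive means the rest.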"}
{"experiment": "blockers of serum C3 deposition on LPS – biochemical, ELISA, human serum, orthogonally pooled compounds, primary screen (AID 1235);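 further: 0% = serum in Mg-EGTA without compound and 100% = EDTA serum blank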", "conditions": "Human serum alternative complement pathway, LPS-coated ELISA, tested in compound mixtures, at 5 µM, hits give high values", "how_it_was_run": "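Assay system: Human serum alternative complement pathway, C3 deposition on LPS-coated wells | Incubation: 1 h serum-compound exposure at 37 °C | Doses: 5 µM per compound in ten-compound mixtures | Read-out: Percent inhibition | Technique: ELISA with HRP anti-human C3 antibody, TMB substrate, absorbance 450 nm | Replication: Two pool placements per compound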"}
{"smiles": "COc1ccc(OC)c(NC(=O)CC(Cc2ccccc2OC)C(=O)O)c1", "note": "(stereo unspecified)", "inhibition": "6.63%"}
{"smiles": "CCCS(=O)(=O)N1CCCC(C(=O)N2CCN(c3ccccc3)CC2)C1", "note": "(stereo unspecified)", "inhibition": "4.18%"}
{"smiles": "COCCCNC(=O)CSc1nc2ccc(N3CCOCC3)cc2c(=O)n1CCc1ccccc1", "inhibition": "22.2%"}
{"smiles": "CCCOc1ccccc1-c1nc(SCCC(=O)O)n[nH]1", "inhibition": "24%"}
{"smiles": "Cc1nc2nc(CSc3nc4ccccc4s3)cc(=O)n2[nH]1", "inhibition": "8.57%"}
{"smiles": "CSc1nnc2c(n1)OC(c1cn(C)c3ccccc13)N(C(C)=O)c1ccccc1-2", "note": "(stereo unspecified)", "inhibition": "12.4%"}
{"smiles": "FC(F)(F)c1cccc(Nc2ncnc3ccccc23)c1", "inhibition": "13.9%"}
{"smiles": "Clc1ccc(CSc2nnc([C@@H]3CCCN3)o2)cc1", "inhibition": "13.7%"}
{"smiles": "CN1C(C)(C)CC(NC(=O)CCC(=O)NC2CC(C)(C)N(C)C(C)(C)C2)CC1(C)C", "inhibition": "9.95%"}
{"smiles": "Cc1cc(C)nc(NC(=O)C(C)N2C(=O)c3ccccc3C2=O)n1", "note": "(stereo unspecified)", "inhibition": "4.23%"}
{"smiles": "OC(COc1ccccc1)Cn1cc(Br)cn1", "note": "(stereo unspecified)", "inhibition": "3.79%"}
{"smiles": "Cc1ccsc1C(C(=O)NC1CCCCC1)N(C(=O)Cc1cccs1)C1CC1", "note": "(stereo unspecified)", "inhibition": "-3.39%"}
{"smiles": "C[N+](C)(C)CCNC(=O)c1c(O)c2c([nH]c1=O)CCCC2", "inhibition": "4.27%"}
{"smiles": "O=C1C2(c3ccccc3)CN(CCCO)CC1(c1ccccc1)CN(CCCO)C2", "inhibition": "0.125%"}
{"smiles": "O=C1c2cccnc2C(=O)N1Cc1cccs1", "inhibition": "14.6%"}
{"smiles": "COC(=O)C1=C(C)NC2=C(C(=O)c3ccccc32)C1c1ccc(-c2ccc(C(=O)O)cc2)o1", "note": "(stereo unspecified)", "inhibition": "7.73%"}
{"smiles": "CCS(=O)(=O)N1CCCC(C(=O)NCc2ccc(C)cc2)C1", "note": "(stereo unspecified)", "inhibition": "13.3%"}
{"smiles": "O=C(NCc1ccc2c(c1)OCO2)C1CCCN(S(=O)(=O)c2cccs2)C1", "note": "(stereo unspecified)", "inhibition": "7.05%"}
{"smiles": "CN(C(=O)COc1nnc(-c2cccs2)c(-c2cccs2)n1)c1ccccc1", "inhibition": "7.72%"}
{"smiles": "COc1ccc(S(=O)(=O)N(CCCN2CCCC2=O)Cc2cc3c(C)ccc(C)c3[nH]c2=O)cc1", "inhibition": "5.72%"}
{"smiles": "CCNC(=O)N1CCNC(=O)C1CC(=O)Nc1ccc(C(=O)OCC)cc1", "note": "(stereo unspecified)", "inhibition": "-0.745%"}
{"smiles": "CCOC(=O)C1CCN(C(=O)CSc2cc(=O)n(C)c3ccccc23)CC1", "inhibition": "7.27%"}
{"smiles": "CCC1C(C#N)=C(SC)NC2=C1C(=O)CC(C)(C)C2", "note": "(stereo unspecified)", "inhibition": "29.5%"}
{"smiles": "COc1ccccc1-c1cc(C(=O)NCCCn2ccnc2)no1", "inhibition": "1.27%"}
{"smiles": "COc1ccc(NC(=O)CCNC(=O)Cn2ccc3ccccc3c2=O)c(OC)c1", "inhibition": "29.1%"}
{"smiles": "CCN1C(=O)/C(=C\\N2CCN(c3cccc(Cl)c3)CC2)SC1=S", "inhibition": "11.5%"}
{"smiles": "COCCNC(=O)c1snc2ccc(Cl)cc12", "inhibition": "-12.7%"}
{"smiles": "Cc1nn(C(=O)c2ccoc2C)c(N)c1-c1ccccc1", "inhibition": "10.4%"}
{"smiles": "O=C(CSc1nnc(-c2cccs2)n1-c1ccccc1)N1CCN(C(=O)c2ccco2)CC1", "inhibition": "13.8%"}
{"smiles": "COC(=O)[C@H](C)NC(=O)Nc1ccc(OC(F)(F)F)cc1", "inhibition": "4.04%"}
{"smiles": "O=C(CSc1nc2ccccc2[nH]1)c1cccs1", "inhibition": "12.6%"}
{"smiles": "CC1(C)CC(=O)C=C(NCc2ccncc2)C1", "inhibition": "-1.25%"}
{"smiles": "Cc1c(C(=O)N2CC(C)OC(C)C2)sc2nc(-c3ccccc3)cn12", "note": "(stereo unspecified)", "inhibition": "11%"}
{"smiles": "Cc1cccc(N=C2NC(=O)CS2)c1C", "inhibition": "4.01%"}
{"smiles": "COC(=O)c1ccccc1NC(=O)CSc1ccccn1", "inhibition": "-0.725%"}
{"smiles": "O=C(CSc1nc2cc3c(cc2c(=O)n1CCC1=CCCCC1)OCO3)NCc1ccco1", "inhibition": "15.2%"}
{"smiles": "CCCCCCn1c(CN2CCCC(C)C2)nc2c1c(=O)n(C)c(=O)n2C", "note": "(stereo unspecified)", "inhibition": "8.35%"}
{"smiles": "O=C(CN1CCN(c2nc(-c3ccccc3)cs2)CC1)NCc1ccc2c(c1)OCO2", "inhibition": "13.6%"}
{"smiles": "CCCN1C2=C(C(=O)CCC2)C(c2ccc(O)c(Br)c2)C2=C1CCCC2=O", "inhibition": "3.41%"}
{"smiles": "CCN(CC)c1ccc(C(=O)OCC(=O)c2ccco2)cc1", "inhibition": "-18.9%"}
{"smiles": "CNC(=O)CSc1nnc(CCc2ccccc2)n1-c1ccccc1", "inhibition": "5.29%"}
{"smiles": "Cc1noc(C)c1CSc1nnc2ccc3ccccc3n12", "inhibition": "9.95%"}
{"smiles": "C/C(=N\\O)C1(C)N(O)C(C)(C)C(c2ccc(Br)cc2)=[N+]1[O-]", "note": "(stereo unspecified)", "inhibition": "0.945%"}
{"smiles": "COc1ccc(-c2nc(CS(=O)CC(=O)NCc3cccnc3)c(C)o2)cc1OC", "note": "(stereo unspecified)", "inhibition": "10.4%"}
{"smiles": "Cc1nc(Nc2ccc3c(c2)OCCO3)c2nnn(Cc3ccccc3Cl)c2n1", "inhibition": "1.64%"}
{"smiles": "O=C(CC1Nc2ccccc2NC1=O)Nc1ccccc1", "note": "(stereo unspecified)", "inhibition": "-0.205%"}
{"smiles": "O=C(CC1NCCNC1=O)Nc1ccc(Oc2ccccc2)cc1", "note": "(stereo unspecified)", "inhibition": "32.3% (active)"}
{"smiles": "Cc1ccn2cc(-c3nonc3C)cc2c1", "inhibition": "17.2%"}
{"smiles": "COc1ccccc1-c1nnc(SCC(=O)Nc2ccccc2)o1", "inhibition": "4.25%"}
{"smiles": "COc1cccc(NC(=O)c2ccccc2SC)c1", "inhibition": "12.3%"}
{"smiles": "O=C(CCCN1C(=O)C2C3C=CC(C3)C2C1=O)N1CCN(c2ccccc2)CC1", "note": "(stereo unspecified)", "inhibition": "11.5%"}
{"smiles": "COc1ccc(OC)c(S(=O)(=O)Nc2ccccc2F)c1", "inhibition": "6.16%"}
{"smiles": "CNC(=O)C1CC(=O)N(Cc2ccc3c(c2)OCO3)C(=Nc2ccc(F)cc2)S1", "note": "(stereo unspecified)", "inhibition": "13%"}
{"smiles": "CCNS(=O)(=O)c1ccc(NC(=O)Nc2cccc(OC)c2)cc1", "inhibition": "27.3%"}
{"smiles": "c1ccc(-c2cc(-c3nnc4sc(-c5ccccn5)nn34)[nH]n2)cc1", "inhibition": "8.74%"}
{"smiles": "CCOC(=O)c1sc(=S)n(-c2cccc(OC)c2)c1N", "inhibition": "5.37%"}
{"smiles": "CCn1ncc(C2=NOC(C(=O)Nc3ccccc3C(=O)OC)C2)c1C", "note": "(stereo unspecified)", "inhibition": "12.4%"}
{"smiles": "CC12CCC(C(=O)N3CCN(c4ncccn4)CC3)(c3nc4ccccc4nc31)C2(C)C", "note": "(stereo unspecified)", "inhibition": "20.7%"}
{"smiles": "N#C/C=C\\Oc1ccc(Cl)cc1N", "inhibition": "-1.31%"}
{"smiles": "Cc1ccc(C2CC(c3cccc(Br)c3)n3nc(N)nc3N2)cc1", "note": "(stereo unspecified)", "inhibition": "11.6%"}
{"smiles": "CCOC(=O)C1CCN(C(=O)C2CCN(S(=O)(=O)c3c(C)noc3C)CC2)CC1", "inhibition": "-18.4%"}
